For orientation: GI50 means the concentration giving 50% growth inhibition. The low end stands for greater sensitivity of the cells, the high end for lower sensitivity of the cells.

Molecules are shown by their SMILES. Activity calls are given as the source filed them. The calls are words filed in the database; no cut-off is given here.

This is an account of results in ChEMBL document CHEMBL1156976, “Enhancement of antiproliferative activity by molecular simplification of catalpol” (2010).

Experiment [1] relates to HeLa. The experiment in a line: Induction of apoptosis in human HeLa cells assessed as late apoptotic cells at 3 uM after 24 hrs using FITC-conjugated annexin V and propidium iodide staining by flow cytometry. The experiment is classed as functional. A digest of the protocol:
(§1)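 Cells were seeded at 0.25–0.5 × 10^6. After 24 h they were exposed to drug for 24 h, then kept in drug-free medium for a further 24 h. About 10,000 events were read (488/525 and 488/675 nm). Early apoptosis was AnnexinV+/PI−; late apoptosis was AnnexinV+/PI+.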

Experiment [2] concerns WiDr. Description: Antiproliferative activity against human WiDr cells after 48 hrs by sulforhodamine B assay. The experiment is classed as functional. In short, it runs like this: (§2)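 SRB assay in RPMI 1640 with 5% heat-inactivated FCS and 2 mM L-glutamine at 37 °C. Seeding was 15,000 cells/well for WiDr, T-47D and HeLa, and 10,000 for A2780, SW1573 and HBL-100. Compound was added on day 1 from DMSO stock (400× top final; 0.25% v/v DMSO control), in triplicate dilutions over 1–100, for 48 h. Cells were fixed with cold 50% TCA for 60 min at 4 °C and read at OD 492 nm. Percentage growth was calculated from T0 and end OD by NCI formulas, as means ± SD of 3–5 experiments.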
(Sulforhodamine B stains cellular protein and so reports cell mass.)

Experiment [3] relates to SW1573. Description: Antiproliferative activity against human SW1573 cells after 48 hrs by sulforhodamine B assay. The experiment is classed as functional. The following applies: SW1573, 48 h. In short, it runs like this: as §2
The test system of another experiment is A2780. The experiment in a line: Antiproliferative activity against human A2780 cells after 48 hrs by sulforhodamine B assay. In kind it is functional. The following applies: A2780, 48 h. In short, it runs like this: as §2
Experiment [4] deals with HBL-100. The experiment in a line: Antiproliferative activity against human HBL100 cells after 48 hrs by sulforhodamine B assay. Particulars: HBL-100, 48 h. The experiment is classed as functional. A digest of the protocol: as §2
The subject of experiment [5] is WiDr. The experiment in a line: Induction of apoptosis in human WiDr cells assessed as late apoptotic cells at 3 uM after 24 hrs using FITC-conjugated annexin V and propidium iodide staining by flow cytometry. The experiment is classed as functional. In short, it runs like this: as §1
A general note: In flow cytometry, cells or beads pass a laser one at a time.

The test system of experiment [6] is HeLa. Description: Induction of apoptosis in human HeLa cells assessed as early apoptotic cells at 3 uM after 24 hrs using FITC-conjugated annexin V and propidium iodide staining by flow cytometry. In kind it is functional. In short, it runs like this:
as §1

The subject of experiment [7] is WiDr. The experiment in a line: Induction of apoptosis in human WiDr cells assessed as early apoptotic cells at 3 uM after 24 hrs using FITC-conjugated annexin V and propidium iodide staining by flow cytometry. In kind it is functional. In short, it runs like this:
as §1

Another experiment has as its system T47D. The experiment in a line: Antiproliferative activity against human T47D cells after 48 hrs by sulforhodamine B assay. In kind it is functional. A digest of the protocol:
as §2

Experiment [8] deals with HeLa. Description: Antiproliferative activity against human HeLa cells after 48 hrs by sulforhodamine B assay. In kind it is functional. A digest of the protocol: as §2
Experiment [9] has as its system SW1573. The experiment in a line: Cell cycle arrest in human SW1573 cells assessed as accumulation at sub G1 phase at 3 to 5 uM after 24 hrs using propidium iodide staining by flow cytometry. In kind it is functional, cell-based. In short, it runs like this: (§3)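 Cells were seeded at 2.5–5 × 10^5 per well. After 24 h they were dosed at 1, 2, 3 and 5 for 24 h, then trypsinized and fixed overnight in ice-cold 70% ethanol at −20 °C. Samples were RNase-treated for 30 min at 37 °C in the dark and stained with propidium iodide. DNA content was read by flow cytometry on 25,000 cells/sample, giving sub-G1, G0/G1, S and G2/M fractions.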

Experiment [10] has as its system SW1573. Description: Cell cycle arrest in human SW1573 cells assessed as accumulation at G0/G1 phase at 1 to 2 uM after 24 hrs using propidium iodide staining by flow cytometry. The experiment is classed as functional, cell-based. In short, it runs like this:
as §3

The test system of experiment [11] is HBL-100. Description: Cell cycle arrest in human HBL100 cells assessed as accumulation at S phase at 1 to 2 uM after 24 hrs using propidium iodide staining by flow cytometry. In kind it is functional, cell-based. In short, it runs like this:
as §3

Experiment [12] concerns HBL-100. The experiment in a line: Cell cycle arrest in human HBL100 cells assessed as accumulation at G0/G1 phase at 1 to 2 uM after 24 hrs using propidium iodide staining by flow cytometry. The experiment is classed as functional, cell-based. In short, it runs like this: as §3
Experiment [13] deals with HeLa. Description: Decrease in cyclin D1 expression in human HeLa cells at 10 uM by Western blot analysis. In kind it is functional, cell-based. Particulars: TDE = time-dependent effect. In short, it runs like this: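 HeLa cells were treated for 12 and 24 h, then lysed on ice in Tris pH 8.0/NaCl/NP-40/SDS/EDTA buffer with protease and phosphatase inhibitors, and cleared at 10,000 g. Proteins were run by SDS–PAGE and transferred to PVDF. Blots were probed with anti-cyclin D1, followed by HRP secondary for 30 min. Bands were detected by luminol chemiluminescence with p-iodophenol enhancement.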
(Immunoblotting shows a protein as a band on a membrane.)

Experiment [14] deals with HBL-100. Description: Cell cycle arrest in human HBL100 cells assessed as accumulation at sub G1 phase at 3 to 5 uM after 24 hrs using propidium iodide staining by flow cytometry. In kind it is functional, cell-based. A digest of the protocol:
as §3

The test system of experiment [15] is SW1573. Description: Cell cycle arrest in human SW1573 cells assessed as accumulation at S phase at 1 to 2 uM after 24 hrs using propidium iodide staining by flow cytometry. The experiment is classed as functional, cell-based. A digest of the protocol: as §3

For `CC(=O)O[C@H]1OC=C[C@H]2[C@@H]1[C@H](C)C[C@H]2O[Si](c1ccccc1)(c1ccccc1)C(C)(C)C`, the Activity with HeLa [1] was found to be 12%; with WiDr [5], 2.4%; in the experiment with HeLa [6], 18%; in the experiment on WiDr [7] it was 23%. Further, the GI50 was determined as 1.13 µM in the experiment on WiDr [2]; 0.43 µM with SW1573 [3]; 1.24 µM in the experiment with A2780; 0.38 µM in the experiment on HBL-100 [4]; 1.62 µM with T47D; 1.68 µM with HeLa [8].
Take `OC[C@H]1O[C@@H](O[C@@H]2OC=C[C@H]3[C@H](O)[C@@H]4O[C@]4(CO)[C@@H]23)[C@H](O)[C@@H](O)[C@@H]1O` [CATALPOL]: the 50% growth inhibitory concentration (GI50) with WiDr [2], with SW1573 [3], in the experiment on A2780, in the experiment on HBL-100 [4], in the experiment with T47D and in the experiment on HeLa [8] was over 100 µM each time.
Turning to `CC(=O)O[C@@H]1OC=C[C@@H]2[C@H]1[C@@H](C)C[C@H]2O[Si](c1ccccc1)(c1ccccc1)C(C)(C)C`, the outcome with SW1573 [9], in the experiment with SW1573 [10], in the experiment on HBL-100 [12] and with HBL-100 [14] was Active. Also, the Activity was 25% in the experiment with HeLa [1]; 3.7% in the experiment on WiDr [5]; “tde” with HeLa [13]; 18% with HeLa [6]; 33% in the experiment on WiDr [7]. Besides, the result in the experiment with HBL-100 [11] and in the experiment on SW1573 [15] was inactive. In addition, the GI50 was found to be 1.26 µM with WiDr [2]; 0.59 µM in the experiment with SW1573 [3]; 1.59 µM with A2780; 0.5 µM with HBL-100 [4]; 1.46 µM with T47D; 1.86 µM in the experiment on HeLa [8].
